PKA-R1A act – activators of PKA-R1A holoenzyme, primary screen, biochemical, fluorescence polarization, Cy5-IP20, bovine R1A, mouse PKAc; PKA-R1A dissociation; scaled: DMSO 0%, 113 µM cGMP 100%; activation, % at 11.4 µM; hit rate 0.083% among 340,000; cAMP-dependent protein kinase type I-alpha regulatory subunit (Bos taurus) + …; AID 504707, 2011;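 active means percent activation above the mean of all tested compounds plus 3 SD, cut at about 19% in these data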;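 further: higher means more PKAc released from R1A so a rise in polarization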
APJ agonist – agonists of human apelin receptor APJ, primary screen, CHO-K1 cells, PathHunter beta-arrestin, luminescence. P35414. 0% DMSO wells, 100% apelin. activation, % at 20 µM. hit rate 0.11% among 330,000. AID 2520, 2010;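 active means activation more than six SD over the plate average, tested at 20 µM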;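 further: 0% = DMSO alone and 100% = apelin-13 at 10 nM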
Target sequence (P35414 whole entry, looked up): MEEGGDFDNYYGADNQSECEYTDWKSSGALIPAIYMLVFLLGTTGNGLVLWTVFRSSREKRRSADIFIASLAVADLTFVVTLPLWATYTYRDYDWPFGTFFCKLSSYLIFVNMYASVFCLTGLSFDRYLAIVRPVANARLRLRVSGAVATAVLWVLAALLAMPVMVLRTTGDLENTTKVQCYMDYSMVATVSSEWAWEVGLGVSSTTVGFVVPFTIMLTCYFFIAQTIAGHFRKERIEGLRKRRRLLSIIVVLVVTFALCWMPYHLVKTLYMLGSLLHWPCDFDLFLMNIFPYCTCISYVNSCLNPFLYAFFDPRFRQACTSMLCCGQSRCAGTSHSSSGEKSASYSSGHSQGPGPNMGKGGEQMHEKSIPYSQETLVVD
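Test system – PathHunter CHO-K1 APJ (AGTRL-1) beta-arrestin reporter cells · Input – 1000 cells/well · Compound – single test compound dose, 20 µM final, 1% DMSO · Times – compound stimulation 90 min at 25 °C, detection 60 min · Technique – beta-gal luminescence · Read-out basis – APJ–arrestin association signal · Control set – negative DMSO alone, positive Apelin-13 at 10 nM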
CXCR6 block – CXCR6 receptor inhibitors, primary screen, cell-based, beta-arrestin, luminescence, CHO-K1 PathHunter, 1536-well; C-X-C chemokine receptor type 6 (Homo sapiens), O00574; hit rate 0.36% among 360,000; inhibition, % at 20 µM; in the data active means inhibition above about 34%, passing the limit was not always enough;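 further: antagonist mode with CXCL16 agonist at 10 nM final; 0% = 10 nM CXCL16 with DMSO and 100% = unstimulated wells without agonist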
CCR6 antagonist – CCR6 receptor antagonists, primary screen, cell-based, CHO-K1, luminescence, beta-arrestin, uHTS | CHO-K1 CCR6 PathHunter beta-arrestin, CCL20-stimulated | C-C chemokine receptor type 6 (Homo sapiens), P51684 | hit rate 0.49% among 340,000 | AID 493098, 2011 | inhibition, % at 20 µM;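 active means compounds whose inhibition of the agonist-driven luminescence signal at 20 µM reaches about 50%, limit read from the data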;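 further: cells stimulated with CCL20 at 14 nM final; plate controls were DMSO with CCL20 for no effect and DMSO without agonist for full effect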
APJ antagonist – antagonists of human apelin receptor APJ, primary screen, CHO-K1 cells, beta-arrestin complementation, luminescence; P35414; inhibition, % at 20 µM; hit rate 0.32% among 330,000; AID 2521, 2010;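 active means inhibition above about 40% at 20 µM, limit read from the data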;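 further: cells challenged with 10 nM apelin-13 agonist together with compound; plate controls were apelin-13 plus DMSO wells for no effect and DMSO wells lacking apelin-13 for full effect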
PKA-R2B activ – activators of PKA-R2B holoenzyme, primary screen, biochemical, fluorescence polarization, Cy5-IP20, human; cAMP-dependent protein kinase catalytic subunit beta (Homo sapiens) + cAMP-dependent …; PKA-R2B holoenzyme dissociation; R2B truncated from residue 108, S112A mutant; 0% DMSO only, 100% 113 µM cGMP; activation, % at 11.4 µM; hit rate 0.079% among 340,000;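 active means activation above a cutoff set at the mean over all compounds plus 3 SD, cut at about 18% in these data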;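 further: higher means more holoenzyme dissociation and a rise in polarization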
* = called active by the depositor. The list is not random: actives were taken first. Their share in the collection is about 0.88%.

For Cc1ccc(Nc2c([N+](=O)[O-])cc(C(=O)N3CC(=O)Nc4ccccc43)cc2[N+](=O)[O-])c(C)c1 the results were PKA-R1A act 5, APJ agonist 6, CXCR6 block 14, CCR6 antagonist -4, APJ antagonist -32 and PKA-R2B activ 0.
For COc1ccc(C(=O)OCC(=O)NC2CC2)cc1 the results were PKA-R1A act 2, CXCR6 block -6 and PKA-R2B activ 9.
`NC(=O)N=Nc1c(O)[nH]c2ccc([N+](=O)[O-])cc12` gave PKA-R1A act 8, APJ agonist 0, CXCR6 block 3, CCR6 antagonist 18, APJ antagonist -1 and PKA-R2B activ 0.
`Cn1nnnc1N=N/C(=N/Nc1ccccc1)c1ccccc1` gave PKA-R1A act -3, APJ agonist -7, CXCR6 block 44*, CCR6 antagonist 87*, APJ antagonist 37 and PKA-R2B activ -23.
`Cc1c(N/N=C(\C#N)C(=O)c2ccc(Cl)cc2)c(=O)n(-c2ccccc2)n1C` gave PKA-R1A act 3, CXCR6 block 77*, CCR6 antagonist 81* and PKA-R2B activ -7.
For Oc1c(I)cc(Cl)c2cccnc12 the results were PKA-R1A act 1, APJ agonist -4, CXCR6 block 36*, CCR6 antagonist 55*, APJ antagonist 17 and PKA-R2B activ 2.
For CC1=CC(C)(C)Nc2ccc(OC(=O)c3ccco3)cc21 the results were PKA-R1A act -13, APJ agonist -8, CXCR6 block 26, CCR6 antagonist 52*, APJ antagonist 30 and PKA-R2B activ 2.
For Cc1ccc(NC(=O)c2cnccn2)cc1S(=O)(=O)N1CCCCCC1 the results were PKA-R1A act -11, APJ agonist -7, CXCR6 block 5, CCR6 antagonist 14, APJ antagonist 8 and PKA-R2B activ -6.
Screening OC(c1ccccc1)(c1ccccc1)C1CCN(CCCOc2ccc3c(c2)CCCC3)CC1 returned CXCR6 block -11.
For Cc1ccc(OCC(=O)NNC(=S)NC(=O)c2cccs2)c(C)c1 the results were PKA-R1A act -9, APJ agonist -7, CXCR6 block 37, CCR6 antagonist 55*, APJ antagonist 10 and PKA-R2B activ 1.
For Cc1ccc(C2=NOC(=O)/C2=C\C=C\c2ccccc2)cc1 the results were PKA-R1A act -6, CXCR6 block 48*, CCR6 antagonist 25 and PKA-R2B activ -11.
`O=C(NC(=S)Nc1cc(Cl)ccc1O)c1cccc(Br)c1` gave PKA-R1A act -6, APJ agonist -8, CXCR6 block 38, CCR6 antagonist 59*, APJ antagonist 28 and PKA-R2B activ 4.
Screening O=C(O)c1cc(N=Nc2c(O)[nH]c3ccc([N+](=O)[O-])cc23)ccc1Cl returned PKA-R1A act 13, APJ agonist -7, CXCR6 block 40*, CCR6 antagonist 40, APJ antagonist 36 and PKA-R2B activ -1.
Screening O=[N+]([O-])c1ccc(/C=N/Nc2nc(NCc3ccccc3)nc(N3CCOCC3)n2)cc1 returned PKA-R1A act -8, APJ agonist 0, CXCR6 block -1, CCR6 antagonist -9, APJ antagonist -8 and PKA-R2B activ -3.
`COc1cc(/C=C/C(=O)/C=C(O)/C=C/c2ccc(O)c(OC)c2)ccc1O` gave PKA-R1A act -5, APJ agonist -8, CXCR6 block 33, CCR6 antagonist 54*, APJ antagonist 4 and PKA-R2B activ -16.
For C=C1C(=O)C=C2CN(C(=O)c3ccccc3)[C@@](Cc3ccc(F)cc3)(C(=O)OC)[C@@H]12 the results were PKA-R1A act 0, APJ agonist -10, CXCR6 block 88*, CCR6 antagonist 100*, APJ antagonist 37 and PKA-R2B activ -11.
`CC1CCCC/C1=N\NC(=S)Nc1ccccc1` (stereo not given) gave PKA-R1A act 0, APJ agonist -2, CXCR6 block -9, CCR6 antagonist 10, APJ antagonist 3 and PKA-R2B activ -10.
For O=C(Nc1nc(-c2cc(F)ccc2F)cs1)c1ccccn1 the results were PKA-R1A act -10, APJ agonist -7, CXCR6 block 41*, CCR6 antagonist 65*, APJ antagonist 68* and PKA-R2B activ -12.
COC(=O)CCSc1cc(NCCOC(C)=O)c([N+](=O)[O-])c2nonc12 was read as PKA-R1A act -2, APJ agonist -3, CXCR6 block 27, CCR6 antagonist 33, APJ antagonist 21 and PKA-R2B activ -5.
For Cc1ccccc1Oc1cc(-n2ncc(Cl)c(Cl)c2=O)ncn1 the results were PKA-R1A act -7, CXCR6 block 46*, CCR6 antagonist 65* and PKA-R2B activ -6.
For CCCc1cc(NCc2ccccn2)n2nc(C)c(-c3ccccc3)c2n1 the results were APJ agonist 0, CXCR6 block 16, CCR6 antagonist 44 and APJ antagonist -2.
Screening Cc1ccc(OCCCN2C(=O)C(=O)c3cccc(C)c32)cc1 returned PKA-R1A act -9, APJ agonist -10, CXCR6 block 19, CCR6 antagonist 57*, APJ antagonist 38 and PKA-R2B activ -13.
For COc1cc(/C=C2\C(=O)N(c3ccc(NC(C)=O)cc3)N=C2c2ccccc2)ccc1O the results were PKA-R1A act -3, APJ agonist -4, CXCR6 block 46*, CCR6 antagonist 48, APJ antagonist 40 and PKA-R2B activ -2.
O=c1[nH]cnc2c1C(c1ccc(Cl)cc1)c1c(nc[nH]c1=O)O2 was read as PKA-R1A act 19*, APJ agonist 1, CXCR6 block -2, CCR6 antagonist 9, APJ antagonist 5 and PKA-R2B activ -3.
O=[N+]([O-])c1ccc(Cl)cc1C=NNc1ccccn1 was read as PKA-R1A act 2, CXCR6 block -8, CCR6 antagonist 9 and PKA-R2B activ -2.
Screening Cc1cc(C(=O)CSc2nc(N)cc(=O)[nH]2)c(C)n1CC1CCCO1 (stereo not given) returned PKA-R1A act 3, APJ agonist -8, CXCR6 block 0, CCR6 antagonist 2, APJ antagonist 3 and PKA-R2B activ -8.
O=C1C(Nc2ccc(O)cc2)=C/C(=N/S(=O)(=O)c2cccs2)c2ccccc21 was read as PKA-R1A act 0, CXCR6 block 34, CCR6 antagonist 59* and PKA-R2B activ 0.
CCCNC(=O)C1(C)CCCN(C(=O)COCc2ccccc2)C1 (stereo not given) was read as CXCR6 block -3.

Screening results deposited in PubChem BioAssay by several laboratories.
